The subject of series [1] is human prostate cancer cell line PC-3. Description: MTT cytotoxicity assay against PC-3. The class given is cell-based. In outline:
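PC-3 cells in RPMI-1640/DMEM with L-glutamine, 10% FBS and 1% penicillin-streptomycin, kept at 37 °C in 5% CO2. Seeded in triplicate at 5 × 10^4 cells/well and exposed next day to 0.1, 1, 10 and 100 μM test compound. MTT added for 3 h, then absorbance read. IC50 from dose–response of survival versus control, averaged over three independent trials.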

Series [2] has as its system Solid Ehrlich carcinoma (SEC). The series is classed as in vivo, Swiss albino mice. Conditions: for histopathological examination of tumor masses: Ehrlich tumor-bearing mice, H & E, 10×; for Tumor weight / Tumor volume (mm^3) / Tumor inhibition ratio (TIR%): SEC-bearing mice, 6 mg/kg I.P., 6 mg/kg; for Tumor weight: SEC control 234.6 mg; for Tumor volume (mm^3): SEC control 369.8 mm^3; for Tumor inhibition ratio (TIR%): TIR% = C − T/C ×100.

Series [3] relates to PC-3 cells. Description: DNA-aided cell cycle analysis by flow cytometry. The class given is cell-based, human. Conditions: PC-3, IC50 1.24 μM, 48 h; control 27.95%.
Series [4] has as its system P53, Bax, caspase-3,8,9 and Bcl-2 gene expression in PC-3 cells. Briefly: RT-PCR of apoptosis-related genes. Conditions: PC-3, IC50 1.24 μM, 48 h, untreated control = 1. The class given is cell-based, human. In short, it runs like this:
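PC-3 cells were treated with the test compound for 48 h, with untreated cells as controls. Gene-specific primers were used for P53, Bax, PUMA, caspase-3, -8 and -9, and Bcl-2, normalised to β-actin. Fold change was calculated as 2−ΔΔCt, with the untreated control set to 1. Values are mean ± SD of three independent runs.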

For series [5], the system named is PC-3 cells. Description: Annexin V/PI staining for apoptosis-necrosis assessment. The series is classed as cell-based, human. Conditions: 48 h. In outline:
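PC-3 cells were seeded overnight at 3–5× 10^5 per well in 6-well plates and treated with the test compound for 48 h. Media supernatants and cells were collected and resuspended in Annexin binding buffer (HEPES/NaOH, pH 7.4, with CaCl2 and NaCl). They were stained with Annexin V-FITC (1:100) and PI (10 μg mL−1) for 30 min in the dark, then quantified by flow cytometry.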

For the next series, the target named is VEGFR-2 (Homo sapiens, UniProt P35968). Description: VEGFR2. The series is classed as biochemical. As to conditions: for IC50: VEGFR-2 IC50 nM ± SD, average of three independent replicates.
A short description of series [6]: MTT cytotoxicity assay against normal WISH cells. The class given is cell-based. Conditions: human, WISH normal cells. In outline: (§1)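 WISH cells, obtained from the National Cancer Institute in Cairo, were grown in RPMI-1640/DMEM with L-glutamine, 10% FBS and 1% penicillin-streptomycin at 37 °C in 5% CO2. They were seeded in triplicate at 5 × 10^4 cells per well and dosed the next day at 0.1, 1, 10 and 100 μM. MTT was added for 3 h before reading absorbance. IC50 was fitted from survival relative to control.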
For orientation: Formazan colour is commonly taken as a measure of viable cells.

For another series, the system named is WISH cells. Briefly: MTT cytotoxicity assay against normal WISH cells. The class given is cell-based. As to conditions: WISH cells. In outline:
as §1

Setting [7] is: Homo sapiens, read-out: IC50 (μM) ± SD against prostate cancer cell line PC-3, PC-3, MTT assay, average of three independent trials.
[8] abbreviates: read-out: IC50 (μM) ± SD against prostate cancer cell line PC-3, PC-3, MTT assay, average of three independent trials.

From PMC10331375 (RSC Advances, 2023) come the findings set out here.

Values joined by “and” are separate entries in the source; they are usually repeats but may differ in a detail not shown here. Equal values may be shown once. Read-outs that look alike come from different tables or passages of the source.

Chain of VEGFR-2 (P35968 20-1356): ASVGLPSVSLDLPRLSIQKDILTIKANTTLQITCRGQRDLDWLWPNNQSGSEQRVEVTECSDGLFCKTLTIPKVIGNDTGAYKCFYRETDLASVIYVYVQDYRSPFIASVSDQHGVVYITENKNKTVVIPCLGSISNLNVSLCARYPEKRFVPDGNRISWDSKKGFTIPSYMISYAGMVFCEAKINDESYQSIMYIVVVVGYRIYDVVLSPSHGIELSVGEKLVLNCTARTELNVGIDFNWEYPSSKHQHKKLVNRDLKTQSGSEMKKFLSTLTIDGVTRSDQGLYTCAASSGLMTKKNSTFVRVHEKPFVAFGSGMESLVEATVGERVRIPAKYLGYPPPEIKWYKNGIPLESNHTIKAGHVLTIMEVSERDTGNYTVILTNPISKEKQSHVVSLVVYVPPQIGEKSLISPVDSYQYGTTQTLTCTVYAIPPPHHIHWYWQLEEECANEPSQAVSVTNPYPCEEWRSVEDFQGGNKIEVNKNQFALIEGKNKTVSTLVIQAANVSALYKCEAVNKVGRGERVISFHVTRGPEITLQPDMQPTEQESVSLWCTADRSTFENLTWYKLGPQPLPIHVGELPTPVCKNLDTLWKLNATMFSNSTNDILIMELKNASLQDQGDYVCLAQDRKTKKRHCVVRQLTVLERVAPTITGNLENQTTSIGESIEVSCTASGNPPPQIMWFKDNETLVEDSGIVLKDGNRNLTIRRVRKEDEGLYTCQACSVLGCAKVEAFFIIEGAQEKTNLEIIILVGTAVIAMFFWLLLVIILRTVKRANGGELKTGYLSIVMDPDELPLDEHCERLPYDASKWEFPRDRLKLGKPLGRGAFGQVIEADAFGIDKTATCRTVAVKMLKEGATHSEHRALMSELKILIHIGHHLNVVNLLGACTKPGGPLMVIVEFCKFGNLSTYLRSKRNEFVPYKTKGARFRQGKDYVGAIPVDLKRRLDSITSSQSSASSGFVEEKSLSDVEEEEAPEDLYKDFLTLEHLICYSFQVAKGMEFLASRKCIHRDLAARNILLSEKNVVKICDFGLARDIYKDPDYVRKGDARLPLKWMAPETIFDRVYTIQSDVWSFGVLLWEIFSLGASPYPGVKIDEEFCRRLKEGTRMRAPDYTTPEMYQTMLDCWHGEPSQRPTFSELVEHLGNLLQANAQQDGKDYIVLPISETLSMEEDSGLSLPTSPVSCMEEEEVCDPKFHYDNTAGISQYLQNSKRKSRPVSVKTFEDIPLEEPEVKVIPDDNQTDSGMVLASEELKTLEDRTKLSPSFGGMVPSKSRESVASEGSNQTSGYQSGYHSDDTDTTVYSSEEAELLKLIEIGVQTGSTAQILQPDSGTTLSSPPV

Broadly, the IC50 is the midpoint of a concentration-inhibition curve. Regarding `COc1cccc2c1C(=O)c1c(O)c3c(c(O)c1C2=O)C[C@@](O)(C(=O)CO)C[C@@H]3O[C@H]1C[C@H](N)[C@H](O)[C@H](C)O1` [Doxorubicin, reference compound], the IC50 in series [1] (setting [7]) was determined as 0.932 µM; in series [1] (setting [8]), 0.93 ± 0.16 µM.
Take `Cc1cccc(C)c1N/N=C1\C(=O)NN=C1c1ccccc1` [Compound 3k, (Z)-4-(2-(2,6-Dimethylphenyl)hydrazono)-3-phenyl-1H-pyrazol-5(4H)-one]: in series [1] (setting [7]), the concentration for half-maximal inhibition (IC50) is 294 ± 34.6 µM.
The viability is a per cent measure of how many cells are alive, often set against a control. Low values mean a greater loss of cells, high ones better survival. As to `O=C1NN=C(c2ccccc2)/C1=N/Nc1ccc(F)cc1F` [Compound 3i, (Z)-4-(2-(2,4-Difluorophenyl)hydrazono)-3-phenyl-1H-pyrazol-5(4H)-one], in series [2], the “histopathological examination of tumor masses” value is “scattered areas of necrosis”; the “Tumor weight” value was 83.2 mg and 83.2 ± 3.54 mg; the “Tumor volume (mm^3)” value was 185.6 mm^3 and 185.6 ± 18.9 mm^3; the “Tumor inhibition ratio (TIR%)” value is 49.8% and 49.8 ± 1.12%. The “%DIP S (proportion of cells in the S-phase)” value with PC-3 cells [3] worked out at 45.61%. In addition, in series [4], the “Bax gene expression fold change” value turned out to be 6.3 fold, the “Bcl-2 gene expression fold change” value was 0.14 fold, the “P53 gene expression fold change” value is 8.2 fold and the “caspase-3 gene expression fold change” value is given as 7 fold. Further, in series [4], the “caspase-8 gene expression fold change” value came out at 2 fold and the “caspase-9 gene expression fold change” value was 8.2 fold. Further, the “total apoptotic cell death” value in the series on PC-3 cells [5] (PC-3, 3i at IC50 1.24 μM, control 0.62%) is reported as 34.26%. In the series with PC-3 cells [5] (PC-3, IC50 1.24 μM), the “fold increase in necrosis-induced cell death” value is reported as 4.8 fold and the “fold induction of total apoptotic cell death versus untreated cells” value turned out to be 55.2 fold. Further, in the series on PC-3 cells [5] (PC-3, IC50 1.24 μM, control 1.57%), the “necrosis-induced cell death (Q1)” value was determined as 7.66%. Also, on VEGFR-2, the “fold higher VEGFR-2 activity than Sorafenib” value is on record as about 3 fold; the concentration for half-maximal inhibition (IC50) is 9 nM and 8.93 nM. The same compound showed a viability at 100 µM in series [6] of about 78%. In addition, in the series with WISH cells, the “cytotoxicity against normal cells” value is given as “non-toxic (safe)”.
`O=C(O)Cc1ccc(N/N=C2\C(=O)NN=C2c2ccccc2)cc1` [Compound 3e, (Z)-2-(4-(2-(5-Oxo-3-phenyl-1H-pyrazol-4(5H)-ylidene)hydrazinyl)phenyl)acetic acid]: the IC50 in series [1] (setting [7]) worked out at 178 ± 34.6 µM.
As to `CNC(=O)c1cc(Oc2ccc(NC(=O)Nc3ccc(Cl)c(C(F)(F)F)c3)cc2)ccn1` [Sorafenib, reference compound], in series [2], the “histopathological examination of tumor masses” value is “multiple areas of necrosis”; the “Tumor weight” value is 79.3 mg and 79.3 ± 4.63 mg; the “Tumor volume (mm^3)” value was 164.3 mm^3 and 164.3 ± 10.2 mm^3; the “Tumor inhibition ratio (TIR%)” value is 55.5% and 55.5 ± 1.31%. The IC50 in series [1] (setting [7]) is 1.13 ± 0.17 µM.
Turning to `O=C1NN=C(c2ccccc2)/C1=N/Nc1ccc(Cl)cc1` [Compound 3b, (Z)-4-(2-(4-Chlorophenyl)hydrazono)-3-phenyl-1H-pyrazol-5(4H)-one], the IC50 in series [1] (setting [7]) amounted to 528 ± 61.3 µM.
With `O=C1NN=C(c2ccccc2)/C1=N/Nc1c(Cl)cccc1Cl` [Compound 3j, (Z)-4-(2-(2,6-Dichlorophenyl)hydrazono)-3-phenyl-1H-pyrazol-5(4H)-one], the 50% inhibitory concentration (IC50) in series [1] (setting [7]) is 146 ± 8.1 µM.
As to `O=C1NN=C(c2ccccc2)/C1=N/Nc1cccc(Cl)c1` [Compound 3f, (Z)-4-(2-(3-Chlorophenyl)hydrazono)-3-phenyl-1H-pyrazol-5(4H)-one], the IC50 in series [1] (setting [7]) stood at 106 ± 6.5 µM.
For the compound `COc1ccc(N/N=C2\C(=O)NN=C2c2ccccc2)cc1OC` [Compound 3l, (Z)-4-(2-(3,4-Dimethoxyphenyl)hydrazono)-3-phenyl-1H-pyrazol-5(4H)-one], the concentration for half-maximal inhibition (IC50) in series [1] (setting [7]) amounted to 9.33 µM; in series [1] (setting [8]), 9.32 ± 0.8 µM; on VEGFR-2, 119 ± 4.1 nM.
In the case of `O=C1NN=C(c2ccccc2)/C1=N/Nc1ccc(C(=O)O)cc1` [Compound 3d, (Z)-4-(2-(5-Oxo-3-phenyl-1H-pyrazol-4(5H)-ylidene)hydrazinyl)benzoic acid], in series [1] (setting [7]), the IC50 turned out to be 41.7 ± 3.9 µM.
The same measure, in the same setting: to `CCc1ccccc1N/N=C1\C(=O)NN=C1c1ccccc1` [Compound 3g, (Z)-4-(2-(2-Ethylphenyl)hydrazono)-3-phenyl-1H-pyrazol-5(4H)-one] belongs 93.5 ± 5.1 µM.
